Drawing on BindingDB's records for doi:10.1021/jm301749y (University of North Carolina at Chapel Hill, 2013), this text covers IC50 for one compound.

In general, IC50 refers to the concentration that gives 50% inhibition.

The target of this test is T1, C-C chemokine receptor type 4 (Homo sapiens, UniProt P51679).
T1 sequence (P51679 whole entry): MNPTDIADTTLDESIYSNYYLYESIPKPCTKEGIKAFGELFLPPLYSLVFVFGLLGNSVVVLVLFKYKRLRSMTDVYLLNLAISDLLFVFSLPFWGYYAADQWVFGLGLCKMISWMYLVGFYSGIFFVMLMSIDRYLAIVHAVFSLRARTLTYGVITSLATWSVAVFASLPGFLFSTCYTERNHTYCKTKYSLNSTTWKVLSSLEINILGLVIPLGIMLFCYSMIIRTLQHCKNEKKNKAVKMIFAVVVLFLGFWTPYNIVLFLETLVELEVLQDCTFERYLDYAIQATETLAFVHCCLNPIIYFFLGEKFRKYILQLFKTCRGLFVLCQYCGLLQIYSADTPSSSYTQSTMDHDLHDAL
The test is described as follows: Inverse agonist activity at CCR4 in human HTLA cells assessed as depression of basal activity incubated for 20 mins by beta arrestin-recruitment mediated luciferase reporter gene assay in absence of CCL22. The procedure, abridged: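 Transfected HTLA β-arrestin2-TEV/tTA-luciferase cells expressing CCR4, in serum-free DMEM, treated with compound dilutions in HBSS/20 mM HEPES pH 7.4 without CCL22 agonist; luciferase luminescence read on day 4; basal signal depression plotted as concentration-response curves.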
For orientation: A reporter such as luciferase makes a cellular process visible.

In the case of `CCC(C)n1ncn(-c2ccc(N3CCN(c4ccc(OC[C@H]5CO[C@](Cn6cncn6)(c6ccc(Cl)cc6Cl)O5)cc4)CC3)cc2)c1=O` (stereo partly specified) [Oriconazole], the IC50 is 200 nM.
